Data published in PMC7617399 (Nature microbiology, 2016).
Where two headings read alike, the source gives them in different places.

Tests used:
[1] = target: ORF57-UAP56 interaction (Homo sapiens, UniProt Q13838); assay: Co-immunoprecipitation of ORF57 with UAP56; type: cell-based, KSHV / human; conditions: nucleotide added to HEK-293T lysates (1.25 mM or concentration series)
Summary of the method: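 1×10^6 HEK-293T transfected with 1 μg ORF57-GFP or GFP plasmid (Lipofectamine), lysed after 24 h on ice for 20 min in modified RIPA (50 mM Tris/HCl, 150 mM NaCl, 1% NP40-alternative, pH 7.6) plus RNase A. Lysate clarified, pre-cleared on protein A for 2 h at 4°C, pulled down on GFP-trap beads with ATP, ADP or ATPγS for 2.5 h at 4°C. Western blot.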

[2] = target: recombinant GST-UAP56 (Homo sapiens, UniProt Q13838); assay: Microscale thermophoresis binding to UAP56; conditions: read-out: KD (microscale thermophoresis); FITC-labelled GST-UAP56, 37°C
Summary of the method: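 GST-UAP56 FITC-labelled, desalted into 20 mM HEPES pH 7.4 with 2 mM MgCl2, used at 100–500 nM. Titrated with test compound in a 1:1 serial dilution from 4.5 mM, final DMSO 20% (v/v). LED power 10–60%, 37°C. KD fitted in thermophoresis mode. Biological replicates.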

[3] = system: KSHV; assay: Infectious KSHV virion production; type: cell-based; conditions: 2.5 μM, supernatant 72 h after induction
Summary of the method: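 0.8×10^6 TREx BCBL1-Rta cells reactivated with 2 μg/ml doxycycline and treated with test compound or DMSO. Supernatants filtered at 72 h and used 1:1 on 1×10^6 HEK-293T. At 24 h post-infection, TRIzol RNA assayed by qRT-PCR for viral mRNA, normalised to GAPDH, shown as fold change against DMSO.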

[4] = system: TREx BCBL1-Rta cells; assay: MTS cell viability assay, TREx BCBL1-Rta; type: cell-based, human; conditions: TREx BCBL1-Rta, MTS, mean ± s.e.m.
Summary of the method: (§1)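 MTS assay: TREx BCBL1-Rta plated at 1×10^6 cells/ml and treated at once with test compound in DMSO (0.1% of volume, also added to controls). Viability read at 24 and 72 h. Biological replicates.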

[5] = system: HCMV; assay: Infectious HCMV virion production; type: cell-based
[6] = system: HSV-1; assay: Infectious HSV-1 virion production; type: cell-based
[7] = target: ADP-bound purified recombinant UAP56 (Homo sapiens, UniProt Q13838); assay: ADP displacement assay; type: binding
Summary of the method: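 Pre-formed ADP-bound enzyme: 5 μM GST-UAP56 (E. coli BL-21) run with 5 μM ATP for 30 min under ATPase-assay buffer conditions. Leftover ATP depleted with ADP-Glo reagent, then test compound added at rising concentrations and incubated 37°C for 30 min. Freed ADP converted to ATP and read by luminescence. n = 3 biological replicates.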

[8] = system: KSHV viral load in TREx BCBL1-Rta cells; assay: KSHV replication assay; type: cell-based; conditions: for EC50: read-out: EC50 72 h (μM) (Viral load)
[9] = target: HSP90; conditions: read-out: Ki (HSP90); reported value; cited from earlier work
[10] = system: ORF57-mediated ORF47 mRNA stabilization and export in HEK-293T cells; assay: Viral mRNA export assay; type: cell-based, KSHV; conditions: 2.5 μM, 18 h
Summary of the method: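 HEK-293T co-transfected with GFP or ORF57-GFP plus an intronless ORF47 reporter, then exposed to DMSO or test compound for 18 h. RNA taken from whole-cell and cytoplasmic fractions. ORF47 measured by qRT-PCR, normalised to GAPDH, ΔΔCT. n = 3, unpaired t test.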

[11] = target: purified recombinant UAP56 (GST-UAP56) (Homo sapiens, UniProt Q13838); assay: UAP56 ATPase assay; type: biochemical
Summary of the method: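 2.5 μM GST-UAP56 (E. coli BL-21, glutathione-eluted, buffer-exchanged) with 50 μM yeast tRNA, 35 μM ATP, 2 mM MgCl2, 50 mM KCl, 50 mM Tris/HCl pH 7.6. Screening at 100 μM final compound. IC50 series delivered in DMSO (1% of reaction). 37°C, 30 min, remaining ATP read by Kinase-Glo luminescence. Biological replicates.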

[12] = system: ORF57-mediated nuclear retention of cellular bulk mRNA in HEK-293T cells; assay: Fluorescence in situ hybridization of poly; type: cell-based, human; conditions: ORF57-GFP expressing HEK-293T, 24 h treatment
Summary of the method: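 HEK-293T transfected with GFP or ORF57-GFP for 6 h, then DMSO or test compound for 24 h. Poly(A) RNA detected with 5′ Alexa Fluor 546-labelled oligo dT(70) probe, nuclei stained with DAPI, confocal imaging. Cells showing nuclear mRNA retention counted. 4 independent experiments.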

[13] = system: KSHV minor capsid protein (mCP) expression in TREx BCBL1-Rta cells; assay: Viral late protein mCP expression; type: cell-based; conditions: for EC50: read-out: EC50 24 h (μM) (mCP expression)
[14] = system: KSHV latent nuclear antigen (LANA); assay: LANA immunoblotting; type: cell-based; conditions: immunoblot, range of concentrations
[15] = system: TREx BCBL1-Rta cells; assay: Apoptosis assay; type: cell-based, human; conditions: 72 h, CCT018159 at 2.5 μM
Summary of the method: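 TREx BCBL1-Rta cells exposed to DMSO or test compound for 72 h, washed, then incubated in HEPES buffer with Annexin-V-fluorescein plus propidium iodide to mark apoptotic and necrotic cells. Analysis by flow cytometry. Biological replicates.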

[16] = system: HSV-1; assay: HSV-1 plaque assay after primary infection; type: cell-based; conditions: increasing concentrations, HFF cells
Summary of the method: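 HFF (2×10^5) infected with HSV-1 at MOI 0.001 for 1 h and washed twice in PBS. Cells then overlaid with plaque agar (growth medium 1:1 with 2% agarose, 37°C) holding test compound or DMSO (0.1% final). Agarose lifted at 96 h, cells fixed 10 min in 4% paraformaldehyde, stained with 0.5% crystal violet, plaques counted by eye. Lysis also imaged directly.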

[17] = target: hTREX-UAP56 interaction (Homo sapiens, UniProt Q13838); assay: Co-immunoprecipitation of endogenous hTREX with UAP56; type: cell-based; conditions: up to 0.5 mM added to the lysate
[18] = system: HEK-293T cells; assay: MTS cell viability assay, HEK-293T; type: cell-based, human
Summary of the method: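 MTS assay: HEK-293T plated at 0.5×10^6 cells/ml 24 h ahead, then given test compound in DMSO (0.1% of volume, also added to controls). Readings normalised to DMSO wells, n = 5. CC50 from four-parameter variable-slope non-linear regression.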

[19] = MTS cell viability assay, TREx BCBL1-Rta; type: cell-based, human; conditions: human, TREx BCBL1-Rta cells
Summary of the method: as §1

[20] = reactivated TREx BCBL1-Rta, 72 h, qPCR, mean ± s.e.m.

Chain of ORF57-UAP56 interaction (P82979 2-210): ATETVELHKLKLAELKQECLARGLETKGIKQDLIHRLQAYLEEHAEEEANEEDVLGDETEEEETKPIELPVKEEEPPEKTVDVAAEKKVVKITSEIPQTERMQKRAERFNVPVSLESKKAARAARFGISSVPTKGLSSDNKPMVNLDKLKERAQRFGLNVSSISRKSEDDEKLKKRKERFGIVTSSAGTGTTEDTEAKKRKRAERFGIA
Chain of ORF57-UAP56 interaction (Q13838 2-428): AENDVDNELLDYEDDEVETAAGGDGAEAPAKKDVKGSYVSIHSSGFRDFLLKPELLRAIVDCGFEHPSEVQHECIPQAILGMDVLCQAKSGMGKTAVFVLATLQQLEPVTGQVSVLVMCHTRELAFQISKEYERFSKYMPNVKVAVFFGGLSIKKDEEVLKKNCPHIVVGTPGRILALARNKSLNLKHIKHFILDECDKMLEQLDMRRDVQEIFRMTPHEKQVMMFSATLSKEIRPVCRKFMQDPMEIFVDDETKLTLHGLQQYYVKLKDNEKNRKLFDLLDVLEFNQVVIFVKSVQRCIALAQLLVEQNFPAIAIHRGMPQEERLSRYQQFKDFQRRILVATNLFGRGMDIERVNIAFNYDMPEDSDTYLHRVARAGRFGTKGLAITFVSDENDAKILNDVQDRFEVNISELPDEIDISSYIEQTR
Chain of purified recombinant UAP56 (GST-UAP56) (Q13838 whole entry): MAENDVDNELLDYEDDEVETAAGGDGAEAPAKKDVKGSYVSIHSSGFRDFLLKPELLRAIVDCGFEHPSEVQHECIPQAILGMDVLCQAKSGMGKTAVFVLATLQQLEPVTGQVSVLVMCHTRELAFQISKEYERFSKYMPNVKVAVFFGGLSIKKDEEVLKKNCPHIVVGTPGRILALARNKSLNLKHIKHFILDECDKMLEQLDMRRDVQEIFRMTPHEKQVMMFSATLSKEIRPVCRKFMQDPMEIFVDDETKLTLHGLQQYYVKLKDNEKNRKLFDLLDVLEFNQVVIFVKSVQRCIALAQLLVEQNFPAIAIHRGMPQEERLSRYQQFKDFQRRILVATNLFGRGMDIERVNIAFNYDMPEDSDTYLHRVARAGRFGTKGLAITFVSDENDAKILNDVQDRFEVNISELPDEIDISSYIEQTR
Chain of ADP-bound purified recombinant UAP56 (Q13838 whole entry): as above
Chain of recombinant GST-UAP56 (Q13838 whole entry): as above
Chain of hTREX-UAP56 interaction (Q13838 2-428): as the sequence (Q13838 2-428) above
Chain of hTREX-UAP56 interaction (P82979 2-210, further chain): as the sequence (P82979 2-210) above

With `Nc1ncnc2c1ncn2[C@@H]1O[C@H](COP(=O)(O)OP(=O)(O)O)[C@@H](O)[C@H]1O` [ADP] the “effect of nucleotide on ORF57-UAP56/hTREX interaction” value [1] was “disrupted”.
For `Nc1ncnc2c1ncn2[C@@H]1O[C@H](COP(=O)(O)OP(=O)(O)OP(=O)(O)O)[C@@H](O)[C@H]1O` [ATP], the “effect of nucleotide on ORF57-UAP56/hTREX interaction” value [1] was “enhanced” and the Kd [2] was 30.1 ± 4.5 µM.
With `Nc1ncnc2c1ncn2[C@@H]1O[C@H](CO[P@](=O)(O)O[P@](=O)(O)O[P@@](=O)(O)S)[C@@H](O)[C@H]1O` [ATPγS, Adenosine 5′-O-(3-thio)triphosphate] the “effect of nucleotide on ORF57-UAP56/hTREX interaction” value [1] was “significantly inhibited”.
With `CCc1cc(-c2n[nH]c(C)c2-c2ccc3c(c2)OCCO3)c(O)cc1O` [CCT018159] the “reduction of viral mRNA in re-infected cells versus controls” value [3] was 80%, the CC50 ([4]; read-out: CC50 24 h (μM) (Cell viability), 24 h) was 21.1 ± 1.6 µM and the CC50 ([4]; read-out: CC50 72 h (μM) (Cell viability), 72 h) was 16.6 ± 1.1 µM. The “reduction of HCMV virion production” value ([5]; 1 μM) was 50%, the “reduction of HCMV virion production” value ([5]; 2.5 μM) was “over 99%” and the “reduction in infected cells (HSV-1 re-infection)” value ([6]; 2.5 μM) was 50%. For the same compound, the “reduction in infected cells (HSV-1 re-infection)” value ([6]; 5 μM) was 95%, the “mode of inhibition (ADP displacement)” value ([7]; ADP-bound UAP56, increasing concentrations) was “ATP/ADP-competitive inhibitor” and the IC50 ([7]; read-out: IC50 (ADP displacement)) was ~60 µM. The “potency of antiviral effect relative to IC50 on purified UAP56” value ([8]; discussion) was 30 fold, the “concentration of antiviral effect” value ([8]; discussion, assay not specified) was “around 2 μM” and the EC50 [8, 20] was 1.1 ± 0.1 µM. The Ki [9] was 1.8 ± 0.3 µM, the “effect on ORF57-mediated ORF47 mRNA stabilization and export” value [10] was “abolished” and the “reduction of UAP56 activity” value ([11]; at 100 μM (compound screening)) was > 70%. For the same compound, the “effect on ORF57-mediated nuclear retention of poly(A) RNA” value [12] was “nuclear retention was lost”, the mCP expression ([13]; at 2.5 μM) was “marked reduction” and the “concentrations at which mCP inhibition occurred” value ([13]; immunoblot) was 1 to 2.5 µM. The EC50 ([13]; reactivated TREx BCBL1-Rta, 24 h, mean ± s.e.m.) was 0.6 ± 0.1 µM, the LANA degradation [14] was “no LANA degradation” and the apoptosis [15] was “no increase in apoptosis”. The Kd [2] was 76 ± 3.8 µM, the “cell lysis, plaque size and plaque number” value [16] was “dramatically decreased” and the “effect on hTREX-UAP56 interaction” value [17] was “did not inhibit”. For the same compound, the non-cytotoxic concentrations [18] was < 15 µM.
For `CCc1cc(-c2n[nH]c(C)c2-c2ccc(OC)cc2)c(O)cc1O` [Cmpd. 3, 4-Ethyl-6-(4-(4-methoxyphenyl)-3-methyl-1H-pyrazol-5-yl)benzene-1,3-diol], the CC50 at 24 h [19] was 27.9 ± 2.7 µM, the CC50 at 72 h [19] was 14.7 ± 0.5 µM and the EC50 ([8]; Human gammaherpesvirus 8, 72 h) was 2.7 ± 0.2 µM. The IC50 [11] was 88.7 ± 7.9 µM and the EC50 ([13]; Human gammaherpesvirus 8, 24 h) was 2.4 ± 0.4 µM.
For `CCc1cc(-c2n[nH]c(C(=O)O)c2-c2ccc(OC)cc2)c(O)cc1O` [Cmpd. 4, 3-(5-Ethyl-2,4-dihydroxyphenyl)-4-(4-methoxyphenyl)-1H-pyrazole-5-carboxylic acid], the CC50 at 24 h [19] was ~820 µM, the CC50 at 72 h [19] was > 1000 µM and the EC50 ([8]; Human gammaherpesvirus 8, 72 h) was 138 ± 45.2 µM. The IC50 [11] was > 1000 µM and the EC50 ([13]; Human gammaherpesvirus 8, 24 h) was > 1000 µM.
In the case of `CO[C@H]1/C=C\C=C(/C)C(=O)NC2=CC(=O)C(NCCN(C)C)=C(C[C@@H](C)C[C@H](OC)[C@H](O)[C@@H](C)/C=C(\C)[C@@H]1OC(N)=O)C2=O` [Compound 17-DMAG], the EC50 [8, 20] is reported as 0.04 ± 0.01 µM, the “UAP56 ATPase inhibition” value ([11]; Supplementary Fig. 2a) is reported as “no UAP56 ATPase inhibition” and the “effect on ORF57-mediated nuclear retention of poly(A) RNA” value [12] is reported as “failed to relieve”. For the same compound, the LANA degradation [14] was “enhanced” and the apoptosis [15] was “increased levels of apoptosis and necrosis”.
